{
  "source": "paper PMC9055608",
  "about": "(RSC Advances, 2020)",
  "key": {"[1]": {"conditions": "cisplatin; cited from earlier work"}, "A-549": {"test_system": "A-549", "assay": "MTT cell proliferation assay, A-549", "assay_type": "cell-based, human", "conditions": "A-549, lung; MTT, 72 h", "outline": "(§1)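 ATCC lines grown in DMEM or RPMI-1640 with 10% heat-inactivated FBS and 1% penicillin/streptomycin at 37 °C, 5% CO2. Log-phase cells seeded at about 4000–5000/well and left to adhere 24 h. Sextuplicate wells, 72 h. MTT for 4 h, then DMSO and absorbance. IC50 taken from dose–response curves.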"}, "A375": {"test_system": "A375", "assay": "MTT cell proliferation assay, A375", "assay_type": "cell-based, human", "conditions": "A375, melanoma; MTT, 72 h", "outline": "as §1"}, "HT-29": {"test_system": "HT-29", "assay": "MTT cell proliferation assay, HT-29", "assay_type": "cell-based, human", "conditions": "HT-29, colon; MTT, 72 h", "outline": "as §1"}, "MDA-MB231": {"test_system": "MDA-MB231", "assay": "MTT cell proliferation assay, MDA-MB231", "assay_type": "cell-based, human", "conditions": "MDA-MB231, breast; MTT, 72 h", "outline": "as §1"}, "SKBR3": {"test_system": "SKBR3", "assay": "MTT cell proliferation assay, SKBR3", "assay_type": "cell-based, human", "conditions": "SKBR3, breast; MTT, 72 h", "outline": "as §1"}, "SKOV3": {"test_system": "SKOV3", "assay": "MTT cell proliferation assay, SKOV3", "assay_type": "cell-based, human", "conditions": "SKOV3, ovary; MTT, 72 h", "outline": "as §1"}, "MCF-7 xenograft tumour [2]": {"test_system": "MCF-7 xenograft tumour", "assay": "Drug efficacy in vivo, MCF-7 breast cancer model", "design": "species or system nude mice", "conditions": "positive control"}, "N87": {"test_system": "N87", "assay": "MTT cell proliferation assay, N87", "assay_type": "cell-based, human", "conditions": "N87, stomach; MTT, 72 h", "outline": "as §1"}, "MDA-MB453": {"test_system": "MDA-MB453", "assay": "MTT cell proliferation assay, MDA-MB453", "assay_type": "cell-based, human", "conditions": "MDA-MB453, breast; MTT, 72 h", "outline": "as §1"}, "SKMEL-28": {"test_system": "SKMEL-28", "assay": "MTT cell proliferation assay, SKMEL-28", "assay_type": "cell-based, human", "conditions": "SKMEL-28, skin; MTT, 72 h", "outline": "as §1"}, "DU-145": {"test_system": "DU-145", "assay": "MTT cell proliferation assay, DU-145", "assay_type": "cell-based, human", "conditions": "DU-145, prostate; MTT, 72 h", "outline": "as §1"}, "Calu-3": {"test_system": "Calu-3", "assay": "MTT cell proliferation assay, Calu-3", "assay_type": "cell-based, human", "conditions": "Calu-3, lung; MTT, 72 h", "outline": "as §1"}, "MCF-7 xenograft tumour [3]": {"test_system": "MCF-7 xenograft tumour", "assay": "Pathological tissue sections", "assay_type": "in vivo, nude mice", "conditions": "positive control group, cisplatin 5 mg kg^−1", "outline": "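Tumour-bearing nude mice were anaesthetised and killed after the 9-day dosing. Heart, liver, spleen, lung, kidney, brain and tumour were fixed in 10% formalin, embedded in paraffin, cut into 4 μm sections and stained with haematoxylin–eosin.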"}, "[4]": {"assay": "Mouse weight during in vivo efficacy study", "design": "species or system nude mice", "conditions": "during the nine days of treatment"}, "MCF-7": {"test_system": "MCF-7", "assay": "MTT cell proliferation assay, MCF-7", "assay_type": "cell-based, human", "conditions": "MCF-7, breast; MTT, 72 h", "outline": "as §1"}},
  "data": [
    {"smiles": "N.N.[Cl][Pt][Cl]", "note": "[Cisplatin, cis-platinum, reference compound]", "values": [
      {"measurement": "AUC0→t", "setting": "[1]", "value": "36 000 μg L^−1 h"},
      {"measurement": "CL", "setting": "[1]", "value": 0.23, "unit": "L·kg/h"},
      {"measurement": "IC50", "setting": "A-549", "value": "3.03 ± 0.24", "unit": "µM"},
      {"measurement": "IC50", "setting": "A375", "value": "5.28 ± 0.18", "unit": "µM"},
      {"measurement": "IC50", "setting": "HT-29", "value": "4.71 ± 0.17", "unit": "µM"},
      {"measurement": "IC50", "setting": "MDA-MB231", "value": "12.8 ± 0.58", "unit": "µM"},
      {"measurement": "IC50", "setting": "SKBR3", "value": "3.04 ± 0.17", "unit": "µM"},
      {"measurement": "IC50", "setting": "SKOV3", "value": "4.15 ± 0.3", "unit": "µM"},
      {"measurement": "Tumour weight (mean)", "setting": "MCF-7 xenograft tumour [2]; group E, cisplatin 5 mg kg^−1 tail vein for 9 days", "value": "299.53 ± 109.60"},
      {"measurement": "Inhibition rate (IR) determined as tumour weight", "setting": "MCF-7 xenograft tumour [2]; cisplatin 5 mg kg^−1 for 9 days", "value": 64.10, "unit": "%"},
      {"measurement": "IC50", "setting": "N87", "value": "8.35 ± 0.3", "unit": "µM"},
      {"measurement": "IC50", "setting": "MDA-MB453", "value": "15.4 ± 0.83", "unit": "µM"},
      {"measurement": "IC50", "setting": "SKMEL-28", "value": "12.9 ± 0.96", "unit": "µM"},
      {"measurement": "IC50", "setting": "DU-145", "value": "2.82 ± 0.14", "unit": "µM"},
      {"measurement": "IC50", "setting": "Calu-3", "value": "7.39 ± 0.25", "unit": "µM"},
      {"measurement": "tumour histopathology", "setting": "MCF-7 xenograft tumour [3]", "value": "a large amount of tumour cell necrosis with nucleolysis"},
      {"measurement": "mouse weight course (in words)", "setting": "[4]", "value": "obvious weight loss"},
      {"measurement": "IC50", "setting": "MCF-7", "value": "11.2 ± 0.6", "unit": "µM"}
    ]}
  ]
}
